Source: publication PMC8212730 (Clinical and Translational Science, 2021)
Where two headings read alike, the source gives them in different places.

Legend:
[1] = Final population PK model of ivosidenib; assay type: in vivo, human
[2] = Exposure-efficacy analysis; assay type: in vivo, human; conditions: human, plasma, oral, AUCss range of quartile
Summary of the method: (§1)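 Plasma drug was measured by LC-MS/MS (ranges 1–1000 and 50–50,000 ng/ml). Data were fitted with a two-compartment population PK model with first-order absorption and elimination. Individual empirical Bayes estimates gave steady-state AUC per patient from the nominal q.d. dose. AUCss was related to CR, CR/CRh, overall response and non-CR/CRh response by logistic regression and Kaplan-Meier plots.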

R/R AML = experiment: Exposure-efficacy analysis; assay type: in vivo, human
Summary of the method: as §1

Exposure-safety analysis = assay type: in vivo, human
[3] = Concentration-corrected QT; assay type: in vivo, human; conditions: human, plasma, oral, 500 mg
Summary of the method: (§2)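 Patients on ivosidenib 500 mg q.d. had triplicate ECGs with time-matched plasma samples, pooled with two other phase I studies (solid tumours, healthy volunteers): 171 patients, 1203 measurements. Plasma drug was measured by LC-MS/MS. A linear mixed-effects model had population intercept and slope with bivariate-normal between-subject variability. Covariates were selected stepwise (likelihood ratio, 0.05). ΔQTcF and 90% CI were predicted at geometric mean Cmax. Fridericia and Bazett corrections were compared.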

[4] = tested on: corrected QT interval (QTcF); experiment: Concentration-corrected QT; assay type: in vivo, human
Summary of the method: as §2

[5] = cited from earlier work; for Median time to maximal concentration range: across dose range
mIDH1 R/R AML = conditions: 500 mg q.d., cited from earlier work
[6] = healthy participants; strong CYP3A4 inhibitor itraconazole; cited from earlier work
[7] = patients with AML after multiple doses of ivosidenib; PBPK model; cited from earlier work
[8] = human plasma; ref not given; cited from earlier work
human CYP3A4 = conditions: cited from earlier work
CYP2B6 = conditions: cited from earlier work
CYP2C8 = conditions: cited from earlier work
CYP2C9 = conditions: in vitro; cited from earlier work
[9] = single dose 500 mg; cited from earlier work
[10] = final population PK model, derived from steady-state parameters and fold changes
[11] = final population PK model, single dose to steady state

In the case of `N#Cc1ccnc(N2C(=O)CC[C@H]2C(=O)N(c2cncc(F)c2)[C@H](C(=O)NC2CC(F)(F)C2)c2ccccc2Cl)c1` [ivosidenib], the “Dose proportionality of exposure” value ([1]; 100 mg b.i.d. and 300-1200 mg q.d.) is reported as “slightly less than dose proportional”, the “Predicted Cmax in the typical patient” value ([1]; 500 mg q.d., steady state, albumin 37 g/L, weight 74.2 kg, no CYP3A4 inhibitor) is reported as 4827 ng/mL and the “Reduction in ivosidenib CL/F” value ([1]; concomitant fluconazole) is reported as 41%. For the same molecule, the “Reduction in ivosidenib CL/F” value ([1]; concomitant posaconazole) was 35%, the “Reduction in ivosidenib CL/F” value ([1]; concomitant voriconazole) was 36% and the “Effect of concomitant pantoprazole or famotidine on CL/F” value ([1]; covariate analysis) was “did not affect”. For the same molecule, the “Impact of mild CYP3A4 inhibitors” value ([1]; covariate analysis) was “minimal”, the “Correlation between CL/F and hepatic function indicators” value ([1]; covariate analysis, patients with mild hepatic impairment) was “no correlation” and the “Albumin ratio-CL/F exponent” value ([1]; final population PK model) was 0.99. The “Albumin ratio-Vc/F exponent” value ([1]; final population PK model) was 1.1, the “Baseline albumin-Vc/F exponent” value ([1]; final population PK model) was 0.73 and the “Decrease in relative bioavailability from single dose to steady state” value ([1]; final population PK model) was 2 fold. For the same molecule, the “Fold change in CL with mild CYP3A inhibitors” value ([1]; final population PK model) was 1.04, the “Fold change in CL with other moderate/strong CYP3A inhibitors” value ([1]; final population PK model) was 0.92 and the “Increase in exposure with a doubling of dose” value ([1]; final population PK model) was ~ 40%. The “Steady-state Q/F” value ([1]; final population PK model) was 15.8 L/h, the “Steady-state Vc/F” value ([1]; final population PK model) was 234 L and the “Steady-state Vp/F” value ([1]; final population PK model) was 151 L. The “Tlag (zero-order release duration, lag-time)” value ([1]; final population PK model) was 0.27 h, the “ka (first-order absorption rate constant)” value ([1]; final population PK model) was 1.38 h⁻¹ and the Wt-Vc/F exponent ([1]; final population PK model, baseline body weight) was 0.92. For the same molecule, the “Fold change in CL with fluconazole” value ([1]; final population PK model, concomitant fluconazole) was 0.59, the “Fold change in CL with posaconazole” value ([1]; final population PK model, concomitant posaconazole) was 0.65 and the “Fold change in CL with voriconazole” value ([1]; final population PK model, concomitant voriconazole) was 0.64. For the same molecule, the “First-dose CL/F” value [1, 10] was 1.63 L/h, the “First-dose Q/F” value [1, 10] was 4.8 L/h and the “First-dose Vc/F” value [1, 10] was 71 L. The “First-dose Vp/F” value [1, 10] was 46 L, the “Steady-state CL/F” value ([1]; final population PK model, oral, patients with mIDH1 advanced hematologic malignancies) was 5.39 L/h and the “Steady-state fold change in CL” value [1, 11] was 1.66. For the same molecule, the “Steady-state fold change in Frel” value [1, 11] was 0.5, the “Effect of time-varying albumin changes on plasma exposure” value ([1]; human, in vivo) was “less than 20%” and the “Increase in AUCss” value ([1]; moderate/strong CYP3A4 inhibitors) was 60%. For the same molecule, the AUC ([2]; AUCss quartile 1, 51 patients) was 40.9 to 93.1 µg·h/mL, the AUC ([2]; AUCss quartile 2, 50 patients) was 93.4 to 122 µg·h/mL and the AUC ([2]; AUCss quartile 3, 50 patients) was 124 to 170 µg·h/mL. For the same molecule, the AUC ([2]; AUCss quartile 4, 50 patients) was 171 to 361 µg·h/mL, the “Incidence of CR (complete remission)” value (R/R AML; AUCss quartile 1) was 11 (22%) n and the “Incidence of CR/CRh” value (R/R AML; AUCss quartile 1) was 17 (33%) n. The “Incidence of OR (overall response)” value (R/R AML; AUCss quartile 1) was 20 (39%) n, the “Incidence of CR (complete remission)” value (R/R AML; AUCss quartile 2) was 12 (24%) n and the “Incidence of CR/CRh” value (R/R AML; AUCss quartile 2) was 15 (30%) n. For the same molecule, the “Incidence of OR (overall response)” value (R/R AML; AUCss quartile 2) was 18 (36%) n, the “Incidence of CR (complete remission)” value (R/R AML; AUCss quartile 3) was 9 (18%) n and the “Incidence of CR/CRh” value (R/R AML; AUCss quartile 3) was 12 (24%) n. For the same molecule, the “Incidence of OR (overall response)” value (R/R AML; AUCss quartile 3) was 18 (36%) n, the “Incidence of CR (complete remission)” value (R/R AML; AUCss quartile 4) was 11 (22%) n and the “Incidence of CR/CRh” value (R/R AML; AUCss quartile 4) was 15 (30%) n. For the same molecule, the “Incidence of OR (overall response)” value (R/R AML; AUCss quartile 4) was 19 (38%) n, the “Association between nominal AUCss and probability of clinical response” value (R/R AML; logistic regression) was “minimal” and the “Patients with OR” value (R/R AML; of 201 patients with R/R AML) was 75 patients. For the same molecule, the “Patients with non-CR/CRh response” value (R/R AML; of 201 patients with R/R AML) was 16 patients, the “Incidence of new or worsening all grade ALT” value (Exposure-safety analysis; 253 patients) was 15% and the “Association between incidence of events for all safety end points and AUCss” value (Exposure-safety analysis; logistic regression) was “no association”. The Cmax [3] was 6550 ng/mL, the “Predicted ΔQTcF” value ([4]; at 6551 ng/ml, geometric mean Cmax for 500 mg q.d.) was 17.2 ms and the “Relationship between ΔQTcF and ivosidenib concentration” value ([4]; in vivo) was “significant direct relationship”. For the same molecule, the “Increase of ΔQTcF with plasma ivosidenib concentration (slope)” value ([4]; linear mixed-effects model) was 0.00258 msec/(ng/ml), the Half-life ([5]; after a single dose) was 72 to 138 h and the “Time to steady state” value ([5]; daily dosing) was no more than 14 days. The “Median time to maximal concentration range” value ([5]; multiple dosing) was 1.9 to 4.0 h, the “Median time to maximal concentration range” value ([5]; single dose administration) was 2.4 to 5.5 h and the “Rate of CR plus CRh” value (mIDH1 R/R AML; 174 patients with mIDH1 R/R AML) was 32.8%. For the same molecule, the “Median duration of CR/CRh” value (mIDH1 R/R AML) was 8.2 months, the “Median time to CR/CRh response” value (mIDH1 R/R AML) was 2 months and the “Change in plasma AUC with itraconazole” value [6] was 1.69 fold. The “Predicted change in plasma AUC in the presence of itraconazole” value [7] was 1.44 fold, the Protein bound [8] was ~ 90% and the “Contribution to metabolism of ivosidenib” value (human CYP3A4; CYP3A4) was “major metabolism pathway”. The Inducer status (human CYP3A4; in vitro, human CYP3A4) was “inducer”, the Substrate status (human CYP3A4; in vitro, human CYP3A4) was “substrate” and the “Contribution to metabolism of ivosidenib” value (CYP2B6) was “minor contributions”. The Inducer status (CYP2B6; in vitro) was “may also be an inducer”, the “Contribution to metabolism of ivosidenib” value (CYP2C8) was “minor contributions” and the Inducer status (CYP2C8; in vitro) was “may also be an inducer”. The Inducer status (CYP2C9) was “may also be an inducer” and the “Effect of mild/moderate hepatic impairment on ivosidenib exposure” value [9] was “did not lead to clinically relevant changes in ivosidenib exposure”.
